Read-outs that look alike come from different tables or passages of the source.
Tests used:
ITC: binding = experiment: ITC: binding
Procedure, shortened: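 25 × 10 μl injections of 50 μM full-length BclXL into a cell of 2 mM TOCL/DHPC bicelles (1:4 molar ratio, stirred 2 h at 37 °C in buffer). 25 °C; 50 mM buffer (acetate pH 4 to CAPS pH 10) with 100 mM NaCl, 1 mM EDTA and 5 mM β-mercaptoethanol. Buffer-titration heats subtracted. Kd and ΔH from a one-site fit; TΔS = ΔH − ΔG. ≥3 repeats.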

[1] = type: physicochemical; settings: 50μM BclXL, 1°C/min
Far-UV CD of BclXL = type: physicochemical; settings: 5μM BclXL, 25°C
Procedure, shortened: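 Far-UV spectra of 5 μM full-length human BclXL in 50 mM acetate (pH 4), phosphate (pH 6), Tris (pH 8) or CAPS (pH 10). 25 °C; 2-mm quartz cuvette; 190–250 nm; 2-nm slit; 10 nm/min scan. Buffer reference spectra subtracted. At least three repeats.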

[2] = Steady-state intrinsic tryptophan fluorescence of BclXL; type: physicochemical; settings: 5μM BclXL, excitation 290nm, 25 °C
Procedure, shortened: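 Tryptophan emission of 5 μM full-length human BclXL (N-His, E. coli-expressed) alone in 50 mM acetate pH 4, phosphate pH 6, Tris pH 8 or CAPS pH 10. 25 °C, 10-mm cuvette; excitation 290 nm; emission scanned 300–500 nm; 2.5-nm bandwidths. Spectra corrected against buffer reference. At least three repeats.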

[3] = ANS fluorescence in the presence of BclXL; type: binding; settings: for ANS fluorescence enhancement: 5μM BclXL, excess ANS, excitation 375nm, 25 °C
Procedure, shortened: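 Full-length human BclXL (residues 1–233, N-His, E. coli-expressed, Ni-NTA purified) at 5 μM with excess ANS in 50 mM acetate pH 4, phosphate pH 6, Tris pH 8 or CAPS pH 10. 25 °C; excitation 375 nm; emission 400–600 nm; 2.5-nm bandwidths. ANS-alone background subtracted. Enhancement = (Φ−Φo)/Φo × 100%, where Φ is the integrated spectral area. At least three repeats.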

[4] = Acrylamide quenching of BclXL intrinsic fluorescence; type: physicochemical; settings: 5μM BclXL, excess acrylamide, 25 °C
Procedure, shortened: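 Intrinsic fluorescence quenching: 5 μM His-tagged full-length human BclXL with excess acrylamide in 50 mM acetate (pH 4), phosphate (pH 6), Tris (pH 8) or CAPS (pH 10). 25 °C, 10-mm cuvette; excitation 290 nm; emission 300–500 nm; 2.5-nm bandwidths. […] Q = (Φo−Φ)/Φo × 100% from integrated spectral areas. At least three repeats.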

Near-UV CD of BclXL = type: physicochemical; settings: 30μM BclXL, 25°C
Procedure, shortened: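 Near-UV spectra recorded on 30 μM His-tagged full-length human BclXL in 50 mM acetate pH 4, phosphate pH 6, Tris pH 8 or CAPS pH 10. 25 °C; 10-mm quartz cuvette; 260–340 nm; 2-nm slit; 10 nm/min. Spectra normalized against buffer references. At least three repeats.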

full-length BclXL: Full-length human BclXL (residues 1-233), N-terminal His-tag, expressed in Escherichia coli
TΔS (ITC: binding; pH 4, acetate, 25 °C, TΔS=ΔH-ΔG, ± SD, n at least 3): -53.73 ± 4.1 kcal/mol
ΔH (ITC: binding; pH 4, acetate, 25 °C, ± SD, n at least 3): -63.00 ± 4.2 kcal/mol
ΔG (ITC: binding; pH 4, acetate, 25 °C, ΔG=RTlnKd, ± SD, n at least 3): -9.26 ± 0.1 kcal/mol
binding to TOCL/DHPC bicelles, in words (ITC: binding; pH 4-10): only under acidic conditions
melting temperature (no melting transition up to) ([1]; pH 4, 50mM buffer, 3atm): > 120 °C
melting temperature (Tm), first transition ([1]; pH 6, attributed to dissociation of dimer into monomers): around 55 °C
melting temperature (Tm), second transition ([1]; pH 6, attributed to unfolding of monomers): ~70 °C
melting temperature (Tm), first transition ([1]; pH 10, dissociation of dimer into monomers): around 60 °C
melting temperature (Tm), second transition ([1]; pH 10, unfolding of monomers): ~90 °C
intensity of far-UV spectrum (Far-UV CD of BclXL; pH 4-10): steadily increases with increasing pH
far-UV CD band, first (Far-UV CD of BclXL; all pH conditions): around 208 nm
far-UV CD band, second (Far-UV CD of BclXL; all pH conditions): ~222 nm
intrinsic fluorescence vs pH ([2]; pH 4, 6, 8, 10): drops as the pH changes from 4 to 6, it undergoes substantial enhancement at pH 8 only to drop again at pH 10
tryptophan emission maximum ([2]; pH-independent): around 338 nm
ANS emission maximum upon binding to BclXL ([3]; blue-shifted from 515nm in water): around 475 nm
ANS fluorescence enhancement ([3]; pH 4): ~15 fold
ANS fluorescence enhancement ([3]; pH 6): 2 fold
ANS fluorescence enhancement ([3]; pH 8): about 5 fold
ANS fluorescence enhancement ([3]; pH 10): about 5 fold
fluorescence quenching by acrylamide vs pH [4]: optimal quenching occurs at pH 6
near-UV CD signal (Near-UV CD of BclXL; acidic pH (pH 4)): substantially attenuated
near-UV CD signal (Near-UV CD of BclXL; alkaline conditions (pH 8 and 10)): also attenuated
near-UV CD signal (Near-UV CD of BclXL; pH 6): strong near-UV CD signal
